According to PMC7502533 (ACS chemical biology, 2020):

Tests used:
Chmp1b = Chmp1b recruitment to damaged endosomes; format: cell-based
[1] = system: Neuro-2a and HeLa cell lines; experiment: Endocytic uptake of AF488-labelled probes by flow cytometry; format: cell-based; conditions: AF488-H1 added after reagent treatment, biological duplicates
TFEB = TFEB nuclear accumulation; format: cell-based; conditions: for nuclear translocation of TFEB: percentage of cells displaying TFEB nuclear accumulation, biological duplicates
Method in brief: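 HeLa and Neuro-2a cells were treated with the CPP combined with an endosome-priming small molecule, or with LLOME. TFEB localization was then followed over time until the protein returned to a cytoplasmic distribution.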

Neuro-2a and HeLa = experiment: Recovery of LysoTracker Green staining; format: cell-based; conditions: cell line not specified; biological triplicates
Method in brief: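 HeLa and Neuro-2a cells were exposed to the delivery agent, or LLOME as the reference, then washed. LysoTracker was added at increasing intervals after washing, and lysosomal staining was followed over time to find when it returned to the untreated level.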

Galectin-3 (Gal3) = experiment: Gal3 recruitment to damaged endosomes; format: cell-based
[2] = cells incubated with reagent, washed and imaged, biological duplicates

Row | SMILES | Chmp1b recruitment (Chmp1b; Neuro-2a) | number of Chmp1b puncta (Chmp1b; [2]) | uptake of H1 [1] | additional time to return to a cytoplasmic TFEB distribution (TFEB; after the initial 3h, biological triplicates) [h] | time TFEB nuclear accumulation is steady or rising after treatment (TFEB; biological triplicates) [h] | nuclear translocation of TFEB (TFEB) | recovery time of LysoTracker staining (Neuro-2a and HeLa) [h] | toxicity to cells of cell penetration (cells) | Gal3 recruitment (Galectin-3 (Gal3); Neuro-2a) | Gal3 distribution / puncta (Galectin-3 (Gal3); [2])
1 | COC(=O)[C@H](CC(C)C)NC(=O)[C@@H](N)CC(C)C [LLOME, L-leucyl-L-leucine methyl ester] | did not trigger | trigger the recruitment of Chmp1b and Gal3 | stimulated | 9 | 3 | triggered the nuclear translocation of TFEB | 8 | delayed loss of viability | did not trigger | trigger the recruitment of Chmp1b and Gal3
2 | CO/C1=C\C(C)=C\[C@@H](C)[C@@H](O)[C@@H](C)C/C(C)=C/C=C/[C@H](OC)[C@@H]([C@@H](C)[C@@H](O)[C@H](C)[C@@]2(O)C[C@@H](O)[C@H](C)[C@@H](C(C)C)O2)OC1=O [bafilomycin] |  |  |  |  |  | positive control |  |  |  | 
